The text below walks through data of PubChem BioAssay.

The nature of assay [1]: inhibitors of TNFa-induced NFkB p65 translocation, primary screen, imaging, HUVEC, MLSMR starter and 10KST1 sets (AID 438;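 active means inhibition above 20% together with a positive visual image hit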;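 further: compound added about 3h40 before a 20 min TNFalpha stimulation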;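 on inhibition: signal is the nuclear over cytoplasmic p65 intensity ratio per well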). The note with it: HUVEC TNFa-induced p65 nuclear translocation; cell count: measured here: nuclei count (cytotoxicity indicator), at 2.08 µM; inhibition: at 2 µM, stronger effect = higher value, 0% TNFa-plus-vehicle, 100% no-TNFa wells.
The nature of assay [2]: reduction of polyQ htt aggregates in cells – imaging, exon1htt(103Q)mCFP cells, high-content imaging, primary screen (AID 483).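 Further: compound exposure lasted 3 days before fixation.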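 On nuclei count: percent of the per-plate median nuclei count of sample wells.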 The note with it: exon1htt(103Q)mCFP cell line, aggregate imaging, at 2 µM; inhibition of aggregation: stronger effect = higher value; nuclei count: measured here: cell count, toxicity.
Assay [3] can be described thus: endothelial E-selectin expression blockers – imaging, HUVEC, immunofluorescence, MLSMR starter and 10KST1 sets, primary screen (AID 487;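 active means visually confirmed hit in the image check and inhibition above 20%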;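 on inhibition: signal is fraction of cell area covered by stained E-selectin grains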;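 on nuclei count: 100% = median nuclei count of all wells on the same plate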). The note with it: HUVEC TNFalpha-induced E-selectin immunofluorescence imaging, at 2 µM; inhibition: stronger effect = higher value; nuclei count: measured here: cell number, toxicity.
Assay [4] has as its target Voltage-gated potassium channel subunit beta-2 (Rattus norvegicus) (UniProt P62483). Description: inhibitors of rat Kvbeta2 reductase activity – biochemical, NADPH fluorescence, primary screen (AID 622;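 active means fluorescence slope higher than the sample average by over 3 SD, cut at about -0.22 in these data, passing the limit was not always enough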;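 further: slope of raw intensity against log time taken from 70 to 1610 s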). Conditions: recombinant KvBeta, 4-cyanobenzaldehyde reduction, at 10 µM, stronger effect = higher value.
The target is the same in assay [5]. In words: enhancers of rat Kvbeta2 NADPH turnover – biochemical, NADPH fluorescence, primary screen (AID 623;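 active means NADPH fluorescence slope more negative than the mean of all samples by about 3 SD, 99.7% confidence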;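 further: fluorescence intensity change per second fitted from 20 to 320 s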). Conditions: Recombinant KvBeta, NADPH fluorescence decrease slope, 10 min; at 10 µM; stronger effect = lower value.
In assay [6] the target is Muscarinic acetylcholine receptor M4 (Homo sapiens) (UniProt P08173). In words: M4-linked GIRK flux change, two-sided – cell-based, HEK293 M4/GIRK, thallium flux, BTC-AM, M4 allosteric agonist project, primary screen (AID 625;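 active means fluorescence slope after compound addition differing from the mean of all tested samples at 99.7% confidence, mostly higher but some lower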;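 further: thallium influx through GIRK channels coupled to M4 in HEK293 cells with BTC-AM dye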). The note with it: at 10 µM, actives lie on both sides. Put shortly: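 assay system = HEK293 cells with M4 receptor and GIRK channels | medium = pH 7.3 thallium assay buffer | doses = 10 µM final, single point | timing = cells overnight at 37 °C, BTC-AM loading 1 h, reads 2 min total | signal = BTC-AM fluorescence, 1 Hz kinetic reads | read-out = post-addition slope, 15–24 s, of baseline-normalized fluorescence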

Assay [7] is described as follows: blockers of RIG-like receptor reporter activation – cell-based, Sendai virus stimulus, luciferase, 10K MLSCN set, TLR/RLR signaling modifier project, primary screen (AID 602276;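 active means inhibition at or above 50% at 10 µM; inactive means inhibition below 50%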;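 further: firefly luciferase from ISG56 promoter only with Renilla not read in this screen; 0% = Sendai virus plus DMSO and 100% = medium plus DMSO without virus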). The note with it: HEK293 RL24 IRF3 luciferase reporter, at 10 µM, stronger effect = higher value.
A short description of assay [8]: TLR3 IRF3 reporter activation blockers – cell-based, poly I:C stimulus, luciferase, 10K MLSCN set, primary screen (AID 602277;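 active means inhibition of the reporter signal at or above 50%; inactive means inhibition below 50%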). Conditions: HEK293-TLR3 RL24 IRF3 luciferase reporter, at 10 µM, stronger effect = higher value. (In general: A reporter such as luciferase makes a cellular process visible.)

Active and inactive are the calls of the source.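 How the source made its calls, unless noted: active means visual image review flags a hit and inhibition of aggregation exceeds 20%; inconclusive means visual hit but inhibition at or below 20%; inactive means no hit on visual image review.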

Muscarinic acetylcholine receptor M4 (Homo sapiens), sequence (P08173 whole entry, looked up): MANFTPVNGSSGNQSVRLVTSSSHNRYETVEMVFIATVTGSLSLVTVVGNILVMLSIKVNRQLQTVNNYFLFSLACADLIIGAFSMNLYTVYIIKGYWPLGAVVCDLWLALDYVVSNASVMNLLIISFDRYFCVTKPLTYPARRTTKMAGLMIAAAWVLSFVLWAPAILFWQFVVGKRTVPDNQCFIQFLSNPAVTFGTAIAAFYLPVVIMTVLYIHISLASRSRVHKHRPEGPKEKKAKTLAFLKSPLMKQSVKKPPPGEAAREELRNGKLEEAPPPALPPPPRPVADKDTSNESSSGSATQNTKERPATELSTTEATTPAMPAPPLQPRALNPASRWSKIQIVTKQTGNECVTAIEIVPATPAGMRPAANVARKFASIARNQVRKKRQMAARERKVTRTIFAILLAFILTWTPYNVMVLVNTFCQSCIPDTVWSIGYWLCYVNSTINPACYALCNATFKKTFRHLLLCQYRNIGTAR
Voltage-gated potassium channel subunit beta-2 (Rattus norvegicus), sequence (P62483 whole entry, looked up): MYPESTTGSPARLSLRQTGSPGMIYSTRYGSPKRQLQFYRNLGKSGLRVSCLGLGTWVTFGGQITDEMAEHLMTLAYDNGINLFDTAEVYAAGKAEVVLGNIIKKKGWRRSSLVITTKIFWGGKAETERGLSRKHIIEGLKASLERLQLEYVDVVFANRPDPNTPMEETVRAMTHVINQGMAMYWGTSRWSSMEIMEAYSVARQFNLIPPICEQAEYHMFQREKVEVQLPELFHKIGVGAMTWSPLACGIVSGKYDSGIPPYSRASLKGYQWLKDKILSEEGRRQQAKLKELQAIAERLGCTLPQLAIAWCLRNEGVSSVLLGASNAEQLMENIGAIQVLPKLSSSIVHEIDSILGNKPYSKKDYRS

`CCSc1nnc(NC(=O)c2ccc(C)o2)s1`: in assay [1], the cell count turned out to be 603. The inhibition in assay [1] is -10.7% (inactive); in assay [3], 11.4% (inactive); in assay [7], -41.5% (inactive); in assay [8] it was -89% (inactive). For the same compound, the inhibition of aggregation in assay [2] was 21.1% (inactive). Moreover, the nuclei count in assay [2] and in assay [3] was 96.3% each time. Moreover, the fluorescence slope in assay [4] is -0.531 (inactive); in assay [6], 0.00557 (inactive). Further, the NADPH fluorescence slope in assay [5] is -4e-05 (inactive).
For the compound `CN(C)Cc1c(O)ccc2oc(Cc3ccccc3)cc12`, the cell count in assay [1] was 676. In addition, the inhibition in assay [1] was -9.1% (inactive); in assay [3], -12.9% (inactive); in assay [7] it was 22.6% (inactive); in assay [8], 22.2% (inactive). Further, the inhibition of aggregation in assay [2] was 14.8% (inactive). For the same compound, the nuclei count came out at 65.8% in assay [2] and 104% in assay [3]. The fluorescence slope in assay [4] was -0.533 (inactive); in assay [6], 0.00447 (inactive). Moreover, the NADPH fluorescence slope in assay [5] is -6.9e-06 (inactive).
On to `N#CC(C(=O)CCN1C(=O)C2CC=CCC2C1=O)c1nc2ccccc2[nH]1` (centres undefined), for which the cell count in assay [1] amounted to 286. The inhibition is -5.7% (inactive) in assay [1], -88.1% (inactive) in assay [3], 18.4% (inactive) in assay [7] and 17.1% (inactive) in assay [8]. Also, the inhibition of aggregation in assay [2] is 4.5% (inactive). Moreover, the values for the nuclei count in assay [2] and in assay [3] were 93.8% and 123%, respectively. Besides, the fluorescence slope was -0.524 (inactive) in assay [4] and 0.00584 (inactive) in assay [6]. The NADPH fluorescence slope in assay [5] is 5.4e-05 (inactive).
In the case of `O=C1CC(C(=O)Nc2ccccc2)C2(CCCC2)O1` (centres undefined), the cell count in assay [1] was determined as 425. Also, the inhibition in assay [1] is 6% (inactive); in assay [3], -80.4% (inactive); in assay [7], 4.72% (inactive); in assay [8] it was 6.07% (inactive). Besides, in assay [2], the inhibition of aggregation is 2.4% (inactive). Moreover, the nuclei count in assay [2] turned out to be 106%; in assay [3], 110%. Also, the fluorescence slope in assay [4] was -0.569 (inactive); in assay [6] it was 0.00631 (inactive). The NADPH fluorescence slope in assay [5] was -5.8e-05 (inactive).
In the case of `O=c1c2c3c(sc2nc2sc(C4CC4)nn12)CCCC3`, in assay [1], the cell count worked out at 428. For the same compound, the inhibition in assay [1] was -8.3% (inactive); in assay [3], 34.4% (inactive); in assay [7], -18.7% (inactive); in assay [8], -51.7% (inactive). For the same compound, the inhibition of aggregation in assay [2] is 19.5% (inactive). Further, the nuclei count in assay [2] came out at 80.2%; in assay [3] it was 67.7%. Besides, the results for the fluorescence slope in assay [4] and in assay [6] were -0.602 (inactive) and 0.00546 (inactive), respectively. The NADPH fluorescence slope in assay [5] is 3.7e-05 (inactive).
Take `Cc1cc2ncn(N)c2cc1C`: the cell count in assay [1] is 711. Further, the inhibition in assay [1] was -25.9% (inactive); in assay [3], -53.3% (inactive); in assay [7], 17.6% (inactive); in assay [8] it was 15.1% (inactive). In assay [2], the inhibition of aggregation is -20.7% (inactive). The results for the nuclei count in assay [2] and in assay [3] were 108% and 118%, respectively. Moreover, the results for the fluorescence slope in assay [4] and in assay [6] were -0.224 (inactive) and 0.00519 (inactive), respectively. Besides, in assay [5], the NADPH fluorescence slope is -1e-05 (inactive).
Consider `Cc1ccc(C)c(NC(=O)C2CCC(C)(C(=O)O)C2(C)C)c1` (centres undefined), for which the cell count in assay [1] stood at 352. Also, the inhibition in assay [1] is -2.5% (inactive); in assay [3], -105% (inactive); in assay [7], 15.8% (inactive); in assay [8], 30.8% (inactive). The inhibition of aggregation in assay [2] is 6% (inactive). The nuclei count in assay [2] came to 98%; in assay [3], 124%. For the same compound, the results for the fluorescence slope in assay [4] and in assay [6] were -0.603 (inactive) and 0.00734 (inactive), respectively. Also, the NADPH fluorescence slope in assay [5] is 2.7e-06 (inactive).
For `Cc1noc(C)c1C(=O)Nc1sc(C)c(C)c1C#N`, the cell count in assay [1] is 264. Further, the inhibition is 3.7% (inactive) in assay [1], -40.3% (inactive) in assay [3], -9.52% (inactive) in assay [7] and -43.8% (inactive) in assay [8]. The inhibition of aggregation in assay [2] was 7.6% (inactive). Besides, the values for the nuclei count in assay [2] and in assay [3] were 87.5% and 103%, respectively. For the same compound, the fluorescence slope in assay [4] was -0.436 (inactive); in assay [6], 0.00444 (inactive). Also, in assay [5], the NADPH fluorescence slope was -2.4e-06 (inactive).
Consider `CCCCCCNC(=O)Cc1c(O)c2ccccc2[nH]c1=O`, for which, in assay [1], the cell count worked out at 342. For the same compound, the inhibition in assay [1] was 3.2% (inactive); in assay [3], 20.8% (inactive); in assay [7], 9.96% (inactive); in assay [8], 16.8% (inactive). Besides, the inhibition of aggregation in assay [2] was -12.8% (inactive). Further, the nuclei count in assay [2] came out at 122%; in assay [3], 103%. Moreover, the fluorescence slope was -0.354 (inactive) in assay [4] and 0.0051 (inactive) in assay [6]. In addition, the NADPH fluorescence slope in assay [5] is -5.1e-05 (inactive).
Take `CCn1c(Cc2ccc(OC)cc2)nnc1SCC(=O)Nc1cccc(C(=O)OC)c1`: the cell count in assay [1] stood at 433. The inhibition in assay [1] was 6% (inactive); in assay [3] it was -29.7% (inactive); in assay [7] it was 12.3% (inactive); in assay [8] it was 8.51% (inactive). Moreover, in assay [2], the inhibition of aggregation is 0.9% (inactive). In addition, the nuclei count in assay [2] was 110%; in assay [3] it was 107%. The fluorescence slope in assay [4] is -0.469 (inactive); in assay [6] it was 0.00613 (inactive). Moreover, the NADPH fluorescence slope in assay [5] was -1.6e-05 (inactive).
With `CCOc1cccc(C(=O)Nc2cccc(-c3nc4ncccc4o3)c2C)c1`, the cell count in assay [1] was determined as 333. The inhibition is 3.3% (inactive) in assay [1], -46.8% (inactive) in assay [3], 11.9% (inactive) in assay [7] and -11.2% (inactive) in assay [8]. For the same compound, the inhibition of aggregation in assay [2] is 10.5% (inactive). For the same compound, the nuclei count is 103% in assay [2] and 108% in assay [3]. The fluorescence slope was -0.545 (inactive) in assay [4] and 0.00572 (inactive) in assay [6]. For the same compound, the NADPH fluorescence slope in assay [5] was -3e-05 (inactive).
On to `O=C(O)CCn1c(SCc2ccccc2)nc2ccccc21`, for which the cell count in assay [1] worked out at 423. In addition, the inhibition in assay [1] was -4.4% (inactive); in assay [3], -33.6% (inactive); in assay [7], -9.99% (inactive); in assay [8], -40.3% (inactive). The inhibition of aggregation in assay [2] is 25% (inactive). The nuclei count amounted to 73.9% in assay [2] and 93.6% in assay [3]. The results for the fluorescence slope in assay [4] and in assay [6] were -0.505 (inactive) and 0.00554 (inactive), respectively. For the same compound, in assay [5], the NADPH fluorescence slope was -2.4e-05 (inactive).
On to `Cc1nnc(NC2CCCCC2)[nH]c1=O`, for which, in assay [1], the cell count amounted to 358. The inhibition in assay [1] is 5.3% (inactive); in assay [3] it was -59.1% (inactive); in assay [7], 12.6% (inactive); in assay [8], 14.5% (inactive). Besides, the inhibition of aggregation in assay [2] is -1.6% (inactive). The nuclei count in assay [2] came out at 103%; in assay [3], 115%. In addition, the fluorescence slope in assay [4] was -0.592 (inactive); in assay [6], 0.00733 (inactive). The NADPH fluorescence slope in assay [5] is -3.6e-05 (inactive).
For the compound `Cc1occc1C(=O)Nc1cccnc1`, the cell count in assay [1] was 537. Besides, the inhibition in assay [1] is -21.3% (inactive); in assay [3], -9.9% (inactive); in assay [7], 18.2% (inactive); in assay [8], 7.63% (inactive). The inhibition of aggregation in assay [2] was -33.6% (inactive). Moreover, the nuclei count was determined as 108% in assay [2] and 84.1% in assay [3]. Also, the fluorescence slope is -0.538 (inactive) in assay [4] and 0.00413 (inactive) in assay [6]. In addition, the NADPH fluorescence slope in assay [5] is -4.1e-05 (inactive).

One may read the inhibition as the change of the read-out against control, counted positive when it falls.
